Experimental data collected from several papers.
Lines come from different studies, so protocols differ.
Cell line: HeLa
Observed: cell growth or viability

`CCCCCCCCCc1cn(CCN2CCN(C(=O)c3c(C)nc4cc(C)ccn34)CC2)nn1` has a CC50 of 62.7 µM (resazurin).
The CC50 of `CCOP(=O)(OCC)[C@@H]1C[C@H](n2cc(C(=O)OC)nn2)ON1C` (relative stereo) is reported as greater than 250 µM (72 h).
The IC50 of `CC(=O)O[C@H]1C(=O)[C@@]2(C)[C@H]([C@H](OC(=O)c3ccccc3)[C@]3(O)C[C@H](OC(=O)[C@H](O)[C@@H](NC(=O)c4ccccc4)c4ccccc4)C(C)=C1C3(C)C)[C@]1(OC(C)=O)CO[C@@H]1C[C@@H]2O` is reported as 4.8 µM (MTT; 48 h).
The CC50 of `CCOP(=O)(OCC)[C@@H]1C[C@H](n2cc(-c3nccn3C)nn2)ON1C` is reported as greater than 250 µM (72 h).
`Cc1ccc(-n2cc(CN3CCN(C(=O)c4c(C)nc5ccc(Cl)cn45)CC3)nn2)cc1C` has a CC50 of greater than 100 µM (resazurin).
`COc1cc2nnn(S(=O)(=O)c3ccc(N(C)C)cc3)c2cc1OC` has an IC50 of 55 µM (XTT; 72 h).
The CC50 of `Cc1nc2ccc(Cl)cn2c1C(=O)N1CCN(Cc2cn(-c3cccc([N+](=O)[O-])c3)nn2)CC1` is reported as greater than 100 µM (resazurin).
`CCOP(=O)(OCC)[C@@H]1C[C@H](n2cc(-c3ccccn3)nn2)ON1C` gave a CC50 of greater than 250 µM (72 h).
For `COc1ccc(OC)c(NS(=O)(=O)c2ccc(OC)c([N+](=O)[O-])c2)c1`, the IC50 was greater than 100 µM (XTT; 72 h).
`CCOP(=O)(OCC)[C@@H]1C[C@H](n2cc(Cn3cnc4c(N)ncnc43)nn2)ON1C` (relative stereo) has a CC50 of no less than 250 µM (72 h).
`COc1ccc(NS(=O)(=O)c2ccc(N)cc2)cc1OC` has an IC50 of greater than 100 µM (XTT; 72 h).
For `Cc1ccn2c(C(=O)N3CCN(Cc4cn(-c5ccc(F)c(Cl)c5)nn4)CC3)c(C)nc2c1`, the CC50 was greater than 100 µM (resazurin).
With `COc1ccc(S(=O)(=O)Nc2cc(C#N)ccc2OS(=O)(=O)c2ccc(OC)cc2)cc1` the IC50 was 77 µM (XTT; 72 h).
The CC50 of `CCOP(=O)(OCC)[C@@H]1C[C@@H](n2cc(Cn3ccc(NC(C)=O)nc3=O)nn2)ON1C` (racemic) is reported as greater than 250 µM (72 h).
`COc1cc(NS(=O)(=O)c2ccc([N+](=O)[O-])cc2)cc(OC)c1` gave an IC50 of greater than 100 µM (XTT; 72 h).
The CC50 of `Cc1ccn2c(C(=O)N3CCN(Cc4cn(-c5ccccc5)nn4)CC3)c(C)nc2c1` is reported as greater than 100 µM (resazurin).
The IC50 of `CNc1ccc(S(=O)(=O)Nc2ccc(OC)nc2)cc1` is reported as greater than 100 µM (XTT; 72 h).
With `CCCCCCCCCc1cn(CCN2CCN(C(=O)c3c(C)nc4ccc(Cl)cn34)CC2)nn1` the CC50 was greater than 100 µM (resazurin).
The CC50 of `COC(=O)CNC(=O)C(=O)OC` is reported as greater than 1000 µM.
